Article PMC4303305 (Biochemistry, 2014)
Residue numbers refer to the chain shown, from its start. Names and notes keep the numbering of the source. “Also recorded” adds a separate entry of the source. Read-outs that look alike come from different tables or passages of the source.

Key:
[1] = Size-exclusion FPLC retention of nitrophorins, mutants and ligand complexes; format: physicochemical, Rhodnius prolixus; settings: for dimer formation: under any conditions / at any pH
Outline: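 Analytical run on Superdex75 at 4 °C in 100 mM sodium acetate, NaCl added to 220 mM total ionic strength. Protein at 1 mM was run at pH 5.0, 5.25, 5.5 and 5.75. Separately, protein from 1 to 0.025 mM was run at pH 5.0. Elution position compared with molecular weight standards.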

[2] = Stopped-flow kinetics of release of NO from the nitrophorins; format: binding, Rhodnius prolixus; settings: for NO Kd (NO dissociation): 5–10 μM in 100 mM sodium phosphate buffer
Outline: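 Stopped-flow measurement of NO release from NO-bound nitrophorins with native or M0-bearing N-termini. Dissociation Kd obtained at pH 5.0 and 7.5 in dilute solution, 5–10 μM protein in 100 mM sodium phosphate buffer.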

[3] = cited from earlier work
[4] = format: physicochemical, Rhodnius prolixus; settings: for state of the dimer: pH 7.3
Outline: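 Recombinant nitrophorin refolded from inclusion bodies, reconstituted with excess hemin at pH 7.5, then purified by size-exclusion at pH 5.0. ¹H{¹⁵N} HSQC spectra recorded across pH: 0.2 mM protein at pH 5.0, 5.5 and 6.0; 0.8 mM at pH 6.5. pH 6.5 peaks assigned from pH 7.3 assignments, following cross-peaks through intermediate spectra. NO-bound sample run at 3.7 mM and after dilution to 0.88 mM.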

[5] = column pH 7.5, measured at pH 8.0 rather than pH 7.5 (footnote a)

B1: NP1(K1A) (protein)
chain: ACTKNALAQTGFNKDKYFNGDVWYVTDYLDLEPDDVPKRYCAALAAGTASGKLKEALYHYDPKTQDTFYDVSELQEESPGKYTANFKKVEKNGNVKVDVTSGNYYTFTVMYADDSSALIHTCLHKGNKDLGDLYAVLNRNKDTNAGDKVKGAVTAASLKFSDFISTKDNKCEYDNVSLKSLLTK
monomer or dimer on the size-exclusion column ([1]; pH 5.0): broad peak that encompasses the retention times expected for a dimer and a monomer
monomer or dimer on the size-exclusion column ([1]; pH 5.0, NO added / bound): form dimers; also recorded: two peaks, the first of which is the dimer

B2: Nat. N-term NP1 ^c: native N-terminal NP1 (N-terminus KC...) (protein, UniProt Q26239 24-207, looked up)
Nitrophorin-1: B1 chain with A1K
NO Kd (NO dissociation) ([2]; pH 5.0): 0.032 ± 0.011 s^–1
NO Kd (NO dissociation) ([2]; pH 7.5): 1.11 ± 0.04 s^–1

B3: (M0)NP1sym: (M0)NP1 containing the symmetrical heme, 2,4-dimethyldeuterohemin (protein, UniProt Q26239 24-207, looked up)
Nitrophorin-1: B1 chain with A1K
modifications: Met0; 2,4-dimethyldeuterohemin heme
NO Kd (NO dissociation) ([2]; pH 5.0): 0.218 ± 0.004 s^–1
NO Kd (NO dissociation) ([2]; pH 7.5): 2.66 ± 0.27 s^–1

B4: native N-terminal NP1: NP1 expressed with a leader sequence, giving the native N-terminus KCTK... (protein)
chain: B1 chain with A1K
modifications: left off: His6, C-terminal, kept
monomer or dimer on the size-exclusion column ([1]; pH 5.0, NO added / bound): form dimers

B5: (M0)NP1: recombinant NP1 retaining methionine M0 at the N-terminus (MKCTK...) (protein)
chain: MKCTKNALAQTGFNKDKYFNGDVWYVTDYLDLEPDDVPKRYCAALAAGTASGKLKEALYHYDPKTQDTFYDVSELQEESPGKYTANFKKVEKNGNVKVDVTSGNYYTFTVMYADDSSALIHTCLHKGNKDLGDLYAVLNRNKDTNAGDKVKGAVTAASLKFSDFISTKDNKCEYDNVSLKSLLTK
NO Kd (NO dissociation) ([2]; pH 5.0): 0.426 ± 0.005 s^–1
NO Kd (NO dissociation) ([2]; pH 7.5): 2.32 ± 0.07 s^–1
monomer or dimer on the size-exclusion column ([1]; pH 5.0): not a dimer
dimer formation [1]: do not form dimers
dimer formation ([1]; listed as recombinant NP1): not a dimer at any pH
NO Kd (NO dissociation) [3, 5]: 2.2 ± 0.01 ^a s^–1
NO Kd (NO dissociation) ([3]; pH 5.0, ref 17): 0.20 ± 0.01 s^–1

B6: NP4: NO-carrying heme protein from the salivary glands of Rhodnius prolixus, recombinant, N-terminus ACTK... (protein)
chain: ACTKNAIAQTGFNKDKYFNGDVWYVTDYLDLEPDDVPKRYCAALAAGTASGKLKEALYHYDPKTQDTFYDVSELQVESLGKYTANFKKVDKNGNVKVAVTAGNYYTFTVMYADDSSALIHTCLHKGNKDLGDLYAVLNRNKDAAAGDKVKSAVSAATLEFSKFISTKENNCAYDNDSLKSLLTK
Kd for the loss of NO from NP4, times that from NP1 ([2]; pH 5.0): 0.6
NO Kd (NO dissociation) ([2]; pH 5.0): 0.020 ± 0.003 s^–1
Kd for the loss of NO from NP4, times that of NP1 ([2]; pH 7.5): 1.4
NO Kd (NO dissociation) ([2]; pH 7.5): 1.60 ± 0.11 s^–1
monomer or dimer on the size-exclusion column ([1]; pH 5.0, 1 mM): pure dimer
monomer or dimer on the size-exclusion column ([1]; pH 5.0, serial dilution to 0.025 mM): fairly pure monomer
monomer in 1H{15N} HSQC spectrum ([4]; pH 5.0, 0.2 mM): some monomer present
oligomeric state in solution ([4]; pH 5.6, 0.5 mM, absence of NO): mainly monomeric
dimer in 1H{15N} HSQC spectrum ([4]; pH 6.5, 0.8 mM): not detectable
state of the dimer ([4]; 3.7 mM, absence of NO): completely dissociated to monomer
NO Kd (NO dissociation) [3, 5]: 2.6 ± 0.1 ^a s^–1
NO Kd (NO dissociation) ([3]; pH 5.0, ref 17): 0.14 ± 0.01 s^–1

B7: NP4 apoprotein: NP4 without heme (protein)
chain: B6 chain
monomer or dimer on the size-exclusion column ([1]; pH 5.0): monomeric

B8: NP4-NO: NP4 with nitric oxide bound to the heme (protein)
chain: B6 chain
monomer or dimer on the size-exclusion column ([1]; pH 5.0): dimer
state of the dimer ([4]; 0.88 mM, NO bound): still highly dimerized

B9: K38A (protein)
chain: B6 chain with K38A
monomer or dimer on the size-exclusion column ([1]; pH 5.0): dimers

B10: K125A (protein)
chain: B6 chain with K125A
monomer or dimer on the size-exclusion column ([1]; pH 5.0): dimers

B11: Hm complex: NP4 with histamine bound to the heme iron (protein)
chain: B6 chain
monomer or dimer on the size-exclusion column ([1]; all pH values, including those below 6.0): monomer
monomer or dimer on the size-exclusion column ([1]; pH 5.0): monomer

B12: NP4-ImH: NP4 with imidazole bound (protein)
chain: B6 chain
monomer or dimer on the size-exclusion column ([1]; pH 5.0): dimers

B13: K125E (protein)
chain: B6 chain with K125E
monomer or dimer on the size-exclusion column ([1]; pH 5.0): dimers

B14: D30A (protein)
chain: B6 chain with D30A
monomer or dimer on the size-exclusion column ([1]; pH 5.0): monomers

B15: D30N (protein)
chain: B6 chain with D30N
monomer or dimer on the size-exclusion column ([1]; pH 5.0): monomers

B16: R39A (protein)
chain: B6 chain with R39A
monomer or dimer on the size-exclusion column ([1]; pH 5.0): dimers

B17: A1K: site-directed mutant of NP4, M0 present (N-terminus MKCTK...) (protein)
chain: MKCTKNAIAQTGFNKDKYFNGDVWYVTDYLDLEPDDVPKRYCAALAAGTASGKLKEALYHYDPKTQDTFYDVSELQVESLGKYTANFKKVDKNGNVKVAVTAGNYYTFTVMYADDSSALIHTCLHKGNKDLGDLYAVLNRNKDAAAGDKVKSAVSAATLEFSKFISTKENNCAYDNDSLKSLLTK
monomer or dimer on the size-exclusion column ([1]; pH 5.0): monomer
